An excerpt weighted towards active compounds, which were near 2.3% of everything screened.
V1aR counter = counter-screen for oxytocin receptor agonists: human V1a receptor agonists; P37288; CHO-V1R cells, Fluo-8 calcium fluorescence, agonist mode; 0% DMSO, 100% 3 nM vasopressin; activation, % at 3 µM; hit rate 0.25% among 320,000;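 active means activation above the mean activation of all tested compounds plus 3 SD, per screening run, cut at about 20% in these data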;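 further: signal is peak over basal fluorescence ratio across a 100 second FLIPR read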
OXTR ag = agonists of human oxytocin receptor; AID 2435; P30559; activation, % at 3 µM; CHO-OTR cells, Fluo-8 calcium fluorescence; normalized: DMSO 0%, oxytocin 100%; hit rate 0.32% among 320,000;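 active means activation above the mean of all tested compounds plus 3 SD, cutoff set per screening run, cut at about 20% in these data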;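 further: peak over basal fluorescence ratio from a 100 s FLIPR kinetic read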
Target sequence (P30559 whole entry, looked up): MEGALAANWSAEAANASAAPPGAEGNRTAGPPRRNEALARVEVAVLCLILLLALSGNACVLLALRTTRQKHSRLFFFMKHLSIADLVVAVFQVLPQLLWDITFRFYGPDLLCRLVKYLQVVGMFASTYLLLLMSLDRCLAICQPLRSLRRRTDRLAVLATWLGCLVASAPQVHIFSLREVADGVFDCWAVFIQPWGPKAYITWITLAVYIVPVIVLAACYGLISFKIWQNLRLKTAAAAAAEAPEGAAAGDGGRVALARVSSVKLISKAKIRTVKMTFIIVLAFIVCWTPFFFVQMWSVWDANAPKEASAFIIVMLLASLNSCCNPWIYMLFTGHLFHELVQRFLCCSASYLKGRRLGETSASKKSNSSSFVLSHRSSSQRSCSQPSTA
TAAR1 ag = human TAAR1 agonism | Q96RJ0 | CHO RD-HGA16 TAAR1, Fluo-8 calcium fluorescence; vehicle wells 0%, saturating PEA agonist 100% | activation, % at 3 µM | hit rate 0.99% among 360,000;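 active means activation above the mean activation of all test compounds in the run plus 3 SD, cut at about 38% in these data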
Target sequence (Q96RJ0 whole entry, looked up): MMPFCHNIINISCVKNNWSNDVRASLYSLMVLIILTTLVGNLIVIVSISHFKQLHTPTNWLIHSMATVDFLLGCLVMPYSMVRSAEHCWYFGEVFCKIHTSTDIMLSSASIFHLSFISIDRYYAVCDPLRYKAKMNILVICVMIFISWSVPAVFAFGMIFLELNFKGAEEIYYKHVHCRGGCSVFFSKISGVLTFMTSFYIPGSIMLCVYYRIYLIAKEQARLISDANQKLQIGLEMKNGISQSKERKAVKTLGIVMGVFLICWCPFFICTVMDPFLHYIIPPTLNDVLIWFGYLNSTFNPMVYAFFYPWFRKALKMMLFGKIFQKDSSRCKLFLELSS
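Assay system: CHO-derived RD-HGA16 cells with stable Gα16 and human TAAR1; timing: 17-24 h seeding, 75 min 37 °C dye, 30 min RT; read-out: % activation from peak over basal fluorescence ratio, DMSO-to-PEA scaled; measured by: kinetic Fluo-8 calcium fluorescence; benchmarks: low control DMSO, high control PEA (EC100); doses: 3 µM single concentration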
TAAR1 antag = human TAAR1 antagonism | CHO RD-HGA16 TAAR1, Fluo-8 calcium fluorescence, antagonist | inhibition, % at 3 µM | hit rate 1.5% among 360,000 | Q96RJ0;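 active means inhibition above a per-plate cutoff, the mean inhibition of test compounds on that plate plus 3 SD, cut at about 49% in these data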
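Material: CHO RD-HGA16 cells bearing hTAAR1; compound dosing: one-point dosing, 3 µM nominal final; schedule: dye loading 75 min at 37 °C, then 30 min room temperature; measured by: calcium fluorescence with Fluo-8; control set: vehicle and agonist controls; replication: n of 1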
OXTR potentiator = potentiators of human oxytocin receptor. CHO-OTR cells, Fluo-8 calcium fluorescence, potentiator mode; 0% = oxytocin EC15, 100% = EC100. activation, % at 3 µM. hit rate 0.061% among 320,000;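 active means activation above that plate's cutoff, the mean activation of tested compounds plus 3 SD, cut at about 6.6% in these data, passing the limit was not always enough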
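Measured by – Fluo-8 calcium dye fluorescence · Test system – human OTR in CHO cells · Dosing – one concentration, 3.0 µM compound · Controls – EC15 oxytocin alone as 0%, 75 nM oxytocin as 100% · Evaluation – normalized max/min fluorescence ratio, % activation · Timing – 6 min pre-incubation, 100 s read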
OXTR agonist cf = confirmation of human oxytocin receptor agonists; shares compounds with OXTR ag; CHO-OTR cells, Fluo-8 calcium fluorescence, agonist; activation, % at 3 µM; hit rate 20% among 390; AID 434963;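 active means mean activation above about 20% derived from the earlier single-dose screen, limit read from the data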;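 further: peak over minimum fluorescence ratio per well during a 100 second FLIPR read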
V1R ag counter 3x = counter-screen for oxytocin receptor agonists: V1a receptor agonists | shares compounds with OXTR ag | CHO-V1R cells, Fluo-8 calcium fluorescence, agonist | activation, % at 3 µM | hit rate 10% among 390;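 active means mean activation over triplicate exceeds the hit threshold set in the earlier primary screen, cut at about 20% in these data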;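 further: peak over basal fluorescence ratio within a 100 second read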
OXTR pot cf = human OXTR potentiation, confirmation | shares compounds with OXTR potentiator | CHO-OTR cells, Fluo-8 calcium fluorescence; scaled from low-dose to maximal oxytocin | activation, % at 3 µM | 180 tested, under 10 active;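 active means mean percent activation over triplicates above a cutoff set from solvent-only control plates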;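 further: compounds tested in the presence of an EC15 dose of oxytocin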
TAAR1 ag confirm = confirmation of human TAAR1 agonists. activation, % at 3 µM. AID 651783. shares compounds with TAAR1 ag. hit rate 82% among 2,400. CHO RD-HGA16 TAAR1, Fluo-8 calcium fluorescence; scaled: DMSO 0%, maximal phenethylamine 100%;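 active means activation above a cutoff set at the run's mean compound activation plus 3 SD, cut at about 39% in these data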
Ga16 nonsel ag = counter-screen for TAAR1 agonists: nonselective agonists in parental cells; AID 651787; activation, % at 3 µM; shares compounds with TAAR1 ag; hit rate 50% among 2,400; CHO-Ga16 parental, Fluo-8 calcium fluorescence; normalized to maximal ATP response, DMSO zero;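 active means activation above the run cutoff, the mean activation over all tested wells plus 3 SD, cut at about 12% in these data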
TAAR1 desens = counter-screen for human TAAR1 agonists: agonists that desensitize TAAR1 | AID 651951 | shares compounds with TAAR1 ag | hit rate 46% among 2,400 | inhibition, % at 3 µM | CHO RD-HGA16 hTAAR1, Fluo-8 calcium, beta-PEA response inhibition;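 active means inhibition above the run cutoff, the mean inhibition of all test compounds plus 3 SD, cut at about 49% in these data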;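 further: beta-PEA stimulus applied at its EC80; loss of beta-PEA calcium signal after compound pretreatment read as receptor desensitization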
Ga16 antag count = counter-screen for TAAR1 agonists: nonselective Ga16 antagonists. hit rate 39% among 2,400. AID 651952. CHO-Ga16 ATP-induced calcium, Fluo-8 fluorescence. inhibition, % at 3 µM. shares compounds with TAAR1 ag;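 active means inhibition above the plate's mean compound inhibition plus 3 SD, computed per plate, cut at about 22% in these data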
Numbers stand for hits; i = inactive; nt = no result shown.

SMILES	V1aR counter	OXTR ag	TAAR1 ag	TAAR1 antag	OXTR potentiator	OXTR pot cf	others
O=C(/C=C/c1ccco1)NCC1COc2ccccc2O1 (stereo not drawn)	i	i	i	i	i	nt
COc1ccc(NC(=O)/C(Cl)=C(/Cl)S(=O)Cc2ccccc2)cn1 (stereo not drawn)	i	i	41	74	20	i
S=c1[nH]nc(-c2ccncc2)n1/N=C/c1cn(-c2ccccc2)nc1-c1ccccc1	i	i	81.8	i	20.5	7.5	TAAR1 ag confirm=76.4;Ga16 nonsel ag=16.8;TAAR1 desens=60.9;Ga16 antag count=i
CCN(CC(=O)Nc1c(F)cccc1F)C(=O)/C=C/c1ccc2ccccc2n1	i	i	i	i	21	i
COc1ccc(NC(=O)c2sc(=O)n(Cc3cccc(C(F)(F)F)c3)c2C)cc1OC	nt	nt	i	i	nt	nt
COc1cc(OC)cc(C(=O)NNC(=O)c2ccc3ccccc3n2)c1	nt	nt	i	i	nt	nt
CC1(c2ccc(OC(F)F)cc2)NC(=O)N(CC(=O)Nc2ccc(Cl)cc2F)C1=O (stereo not drawn)	i	34	96	55	i	nt	OXTR agonist cf=24;V1R ag counter 3x=22;TAAR1 ag confirm=91;Ga16 nonsel ag=47;TAAR1 desens=53;Ga16 antag count=43
N#C/C(=C/c1ccc(O)cc1)C(=O)NCc1ccc(Cl)cc1	i	i	i	i	i	nt
COc1ccc(/C=N/N(Cc2ccccc2)c2ccccc2)cc1O	i	i	i	i	i	nt
OC(COc1ccccc1F)CN1CCC(Cc2ccccc2)CC1 (stereo not drawn)	i	i	i	i	i	nt
CC(C)=C(NC(=O)c1ccccc1Cl)C(=O)NCCc1nc2ccccc2[nH]1	nt	nt	i	i	nt	nt
CC1(c2ccc(OC(F)F)cc2)NC(=O)N(CC(=O)Nc2ccc(F)cc2)C1=O (stereo not drawn)	i	27	78	i	i	nt	OXTR agonist cf=i;V1R ag counter 3x=i;TAAR1 ag confirm=107;Ga16 nonsel ag=47;TAAR1 desens=78;Ga16 antag count=46
Cn1c(Cc2cccs2)nnc1SCC(=O)N1CCCc2ccccc21	i	i	i	i	i	nt
Cc1cccc(C(=O)NNC(=O)c2ccc(-c3ccccc3)cc2)c1	i	i	i	i	i	nt
CCOC(=O)c1c(CN2CCC(C)CC2)oc2ccc(OC)cc12	i	i	i	i	12	i
O=C(O)c1ccccc1NC(=S)NC(=O)c1sc2ccccc2c1Cl	i	i	i	i	i	nt
O=C(/C=C/c1ccc([N+](=O)[O-])cc1)c1cccnc1	i	i	i	i	13	i
O=C(NCCCl)c1ccc(OCc2ccccc2)cc1Cl	i	22	48	i	i	nt	OXTR agonist cf=i;V1R ag counter 3x=i;TAAR1 ag confirm=68;Ga16 nonsel ag=17;TAAR1 desens=56;Ga16 antag count=i
O=[N+]([O-])c1cccc(/C=N/Nc2nc(NCc3ccccc3)nc(N3CCOCC3)n2)c1O	i	24	67	i	i	nt	OXTR agonist cf=i;V1R ag counter 3x=i;TAAR1 ag confirm=115;Ga16 nonsel ag=112;TAAR1 desens=93;Ga16 antag count=85
COc1cccc(C(=O)Nc2ccc(NC(=O)Cc3ccccc3)cc2)c1	i	24	82	i	i	nt	OXTR agonist cf=i;V1R ag counter 3x=i;TAAR1 ag confirm=102;Ga16 nonsel ag=23;TAAR1 desens=67;Ga16 antag count=i
Cc1ccc(C2=NS(=O)(=O)N(C)C(C(=O)NCc3cccs3)=C2)cc1	i	i	i	i	i	nt
C/C(=N\NC(=O)c1ccc(COc2ccccc2)cc1)c1ccncc1	i	i	i	i	i	nt
O=C(Nn1c(C2CCC2)nc2ccccc2c1=O)C1CCC1	i	i	i	i	13	i
COc1ccccc1-n1c(SCC(=O)Nc2ccc(Br)cc2)nc(O)cc1=O	i	i	i	i	i	nt
CCOC(=O)c1sc(C)c2c1NC1(CCCCC1)NC2=O	i	i	i	i	11	i
SMILES	V1aR counter	OXTR ag	TAAR1 ag	TAAR1 antag	OXTR potentiator	OXTR pot cf	others
C=CCNS(=O)(=O)c1cc2c3c(c1)CCN3C(=O)CC2	i	i	i	i	i	nt
O=c1oc2cc(O)ccc2cc1-c1nc2c(s1)CCc1ccccc1-2	i	26	59	i	i	nt	OXTR agonist cf=160;V1R ag counter 3x=181;TAAR1 ag confirm=176;Ga16 nonsel ag=164;TAAR1 desens=84;Ga16 antag count=84
CCOC(=O)N1CCN(C(=O)COc2ccc(Cl)cc2)CC1	i	i	i	i	12	i
N#Cc1ccc(S(=O)(=O)N2CCN(Cc3cccs3)CC2)cc1	i	i	i	i	i	nt
COc1ccc(/C=N/Nc2nc(-c3cccc(S(=O)(=O)N4CCCC4)c3)cs2)cc1OC	i	i	i	i	i	nt
Cc1ccc(C(C)NC(=O)/C(C#N)=C\c2c(C)[nH]c3ccccc23)cc1 (stereo not drawn)	i	27	63	i	i	nt	OXTR agonist cf=i;V1R ag counter 3x=i;TAAR1 ag confirm=59;Ga16 nonsel ag=33;TAAR1 desens=i;Ga16 antag count=39
N#C/C(=C\c1ccc(O)cc1)C(=O)NCc1cccc(Cl)c1	i	20	63	i	i	nt	OXTR agonist cf=i;V1R ag counter 3x=i;TAAR1 ag confirm=75;Ga16 nonsel ag=37;TAAR1 desens=i;Ga16 antag count=26
CCN(CC(=O)Nc1c(F)cccc1F)C(=O)c1ccc2ccccc2n1	i	i	i	i	i	nt
COc1ccc(N2CCN(C(=O)C3CCN(S(=O)(=O)c4ccc5c(c4)oc(=O)n5C)CC3)CC2)cc1	i	i	i	i	13	i
O=C(NC(=S)Nc1ccccc1N1CCCC1)c1ccc(-c2cccc([N+](=O)[O-])c2)o1	i	i	i	i	11	i
O=C(OCc1nc2scc(-c3ccccc3)c2c(=O)[nH]1)c1ccco1	i	i	i	i	i	nt
CCOC(=O)c1ccc(S(=O)(=O)N2CCNCC2)cc1	i	i	i	i	13	i
Cc1ccc(C)c(OCC(=O)NNC(=O)c2ccc(=O)[nH]c2)c1	i	i	i	i	i	nt
CC(C)c1nc2c(c(=O)c3ccccc3n2C)c(=O)n1CCc1ccccc1	i	28	76	i	i	nt	OXTR agonist cf=i;V1R ag counter 3x=i;TAAR1 ag confirm=43;Ga16 nonsel ag=37;TAAR1 desens=i;Ga16 antag count=i
COc1ccc(N(CC(=O)NCCSC2CCCCC2)S(=O)(=O)c2ccccc2)c(OC)c1	i	i	i	i	i	nt
Cc1ccc(SCc2cc(=O)n3[nH]cnc3n2)cc1	i	i	i	i	9.8	i

Compound activity as filed in PubChem.
